# Most compounds without a hit are left out; they make up all but 4% or so of the library.
# Insulin prom inh – inhibitors of insulin promoter-driven GFP, primary screen, imaging, TRM-6 cells (human fetal islet line), eGFP reporter, cell count; reporter expression induced with tamoxifen; inhibition, % at 2 µM; 130,000 tested, 0.9% active; AID 1273, 2008;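 active means inhibition above the mean plus 3 SD, with well images judged a real hit on visual review, cut at about 60% in these data, passing the limit was not always enough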
# RAM inhibit – inhibitors of the yeast RAM network, primary screen, dse1pr::URA3 reporter, 5-FOA selection; S. cerevisiae dse1pr::URA3 reporter, 5-FOA growth OD615, 2 d; analog-sensitive cbk1-as2 kinase mutant strain; inhibition, % at 50 µM; 190,000 tested, 1.8% active; AID 868, 2007;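 active means inhibition above a set limit, 3 SD over mean compound inhibition, cut at about 8.4% in these data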;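 further: 0% = DMSO-only wells with no growth and 100% = 10 µM 1-NA-PP1 full growth; inhibition rescues growth on 5-FOA so higher OD means more RAM inhibition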
# BB579 growth dn – growth inhibitors of yeast BB579 in restrictive medium, primary screen, yeast lifespan-shortening project, S. cerevisiae; OD615, 48 h; inhibition, % at 10 µM; 140,000 tested, 0.51% active; AID 804, 2007;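 active means inhibition above a set limit, 3 SD over the mean compound inhibition, cut at about 44% in these data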
#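 System: Saccharomyces cerevisiae DeaD strain BB579, replicative lifespan model yeast | Buffer or medium: Restrictive glucose-based CSMM-D medium | Times: 4 h preincubation and 48 h exposure at 30 °C | Detection: OD615 turbidity measurement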
# Yeast lifespan up – compounds extending yeast replicative lifespan, primary screen, S. cerevisiae, OD615. 130,000 tested, 0.68% active. AID 775, 2007. S. cerevisiae growth with nicotinamide; deaD strain in restrictive glucose medium. inhibition of the nicotinamide effect, % at 10 µM;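 active means inhibition above a set limit, placed 3 SD over the median of all compounds, cut at about 26% in these data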;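 further: 0% = nicotinamide-treated wells and 100% = cells grown without nicotinamide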
#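 Material: Modified budding yeast, DeaD strain | Medium: Restrictive glucose medium | Probe or stimulus: 1.5 mM nicotinamide | Dosing: Single dose 10 µM compound, 0.25% DMSO | Times: 48 h at 30 °C | Technique: OD615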
# Measles CPE – compounds protecting cells from measles virus cytopathic effect, primary screen, measles RdRp inhibitor project, single point, MLSMR library, absorbance; Measles virus-infected cells, CPE protection; protection (pct of control), % at 4 µM; 140,000 tested, 1.5% active; AID 841, 2007; in the data active means protection mostly above about 24%, no sharp cut-off; inactive means mostly below about 26%
# Mdm2 ligase inh – MDM2-luciferase reporter signal enhancers, primary screen, MDM2 E3 ligase inhibitor project, cell-based, luminescence, 1536-well; 210,000 tested, 0.11% active; signal enhancement, % at 5 µM; cell-based MDM2 ubiquitination luciferase reporter, 2 h; 0 = plate control, 100 = twice control, blank-subtracted; E3 ubiquitin-protein ligase Mdm2 (Homo sapiens), Q00987;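 active means signal enhancement of 30% or more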;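 further: luminescence tracks abundance of the self-degrading MDM2-luciferase fusion protein; higher signal means inhibition of MDM2 E3 ligase activity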
# Target sequence (Q00987 whole entry, looked up, the tested form may be a part): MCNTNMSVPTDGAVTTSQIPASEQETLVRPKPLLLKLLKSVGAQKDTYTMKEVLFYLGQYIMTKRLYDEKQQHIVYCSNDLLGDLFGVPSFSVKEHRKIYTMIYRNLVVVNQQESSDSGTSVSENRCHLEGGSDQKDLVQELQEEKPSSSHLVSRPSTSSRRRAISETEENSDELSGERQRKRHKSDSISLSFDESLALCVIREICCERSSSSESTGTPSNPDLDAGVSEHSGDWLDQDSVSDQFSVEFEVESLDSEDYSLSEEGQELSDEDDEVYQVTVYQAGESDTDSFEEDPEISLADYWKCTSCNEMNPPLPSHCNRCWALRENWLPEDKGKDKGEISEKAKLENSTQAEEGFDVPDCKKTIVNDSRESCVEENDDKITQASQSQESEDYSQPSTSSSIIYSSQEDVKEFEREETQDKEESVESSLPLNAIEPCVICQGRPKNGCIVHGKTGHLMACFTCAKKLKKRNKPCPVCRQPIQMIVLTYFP
#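 system = mammalian cells stably expressing self-ubiquitinating, self-degrading MDM2 E3–luciferase fusion | quantity = 2000 cells per well seeded | incubation = 4 h cell settling then 2 h compound exposure, 37 °C | signal = SteadyLite luminescence, 15 min reagent step | benchmarks = plate control and blank wells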
# * hit, by the source's call; . = no result shown.
SMILES,Insulin prom inh,RAM inhibit,BB579 growth dn,Yeast lifespan up,Measles CPE,Mdm2 ligase inh
CCOC(=O)c1cc(-c2ccccc2)sc1NC(=O)CSc1nnnn1C,.,8.4*,-91.6,-7.8,7.1,-13.9
O=C(NC(=S)NNC(=O)c1ccc(Cl)cc1Cl)c1cccnc1,-18.5,-0.8,-5.8,44.0*,12.3,-8.9
CCOC(=O)N1CCN(C(=O)C2CCN(Cc3nc(-c4ccccc4C)oc3C)CC2)CC1,.,0.3,-46.0,-8.1,52.7*,-8.6
CCCCNC(=O)COC(=O)c1ccc(Cl)c(S(N)(=O)=O)c1,31.2,0.5,-1.4,-13.7,4.1,-8.0
CC1SC(C)C(=O)N(CC(=O)Nc2ccc([N+](=O)[O-])cc2)C1=O (stereo not drawn),50.0,0.4,.,.,.,8.0
O=S(=O)(NCCSc1ccc(Cl)cc1)c1ccc2c(c1)OCCO2,.,7.5,-10.1,6.0,7.5,-2.5
CSc1nc(NCC(C)C)nc(N2CCOCC2)n1,-280.0,-0.1,-44.7,-9.8,35.8*,-5.5
O=C(NS(=O)(=O)Oc1ccc(Cl)cc1)OC[C@@H]1CCCN2CCCC[C@H]12,23.3,0.4,8.6,3.2,4.0,.
N#CC(C#N)=c1ccc2c(c1)NC1(CCCCC1)N=2,.,6.8,22.1,3.8,18.6,0.0
Cc1ccc(NC(=O)Nc2ccc3c(c2)C(=O)OC3)cc1Cl,.,.,.,.,.,-5.8
C=C(C)Cn1c(SCC)nc2ccccc2c1=O,-13.5,-0.1,-11.8,-23.8,27.8*,10.1
O=S(=O)(Cc1noc(-c2ccccc2Cl)n1)c1ccccn1,.,.,.,.,.,-28.0
O=C(CCC(=O)OCC(=O)c1ccc([N+](=O)[O-])cc1)NC1CCCCC1,8.1,0.7,8.3,-1.5,2.4,-2.5
CCn1ncc(Br)c1C(=O)Nc1cc(C(=O)OC)ccc1C(=O)OC,.,8.5*,-39.5,3.0,8.5,-0.6
O=C(NCCN1C(=O)S/C(=C\c2ccccc2F)C1=O)C1CCCN1C(=O)c1cccs1 (stereo not drawn),.,1.9,-3.9,-6.7,19.4,-3.0
O=C(NCc1ccco1)c1cc(=O)c2ccccc2o1,0.0,-0.4,.,.,.,-8.2
N=c1n(Cc2ccc(Cl)cc2)c2ccccc2n1CC(O)COc1ccccc1 (stereo not drawn),.,-1.3,.,.,.,10.5
O=C(COC(=O)c1cccc(S(=O)(=O)NCc2ccccc2)c1)c1ccc2c(c1)OCCO2,.,7.3,-40.6,0.3,8.3,-15.3
FC(F)(F)c1cccc(N2CCc3cn[nH]c32)c1,-411.1,0.1,22.2,-28.9,38.6*,17.6
C=CCN1C(=O)C(Cc2ccccc2)SC1=Nc1ccc(C(=O)O)cc1 (stereo not drawn),32.4,1.7,-2.5,0.7,17.6,-8.5
O=C(CSc1nnc(-c2ccc(F)cc2)c2ccccc12)Nc1c(F)cccc1F,0.0,-0.5,-39.9,13.7,36.9*,1.9
COc1cccc(/C=N/NC(=O)NC2CCCCC2)c1O,.,.,.,.,.,-14.1
CCc1ccc(NC(=O)C2(c3ccccc3)CC2(Cl)Cl)cc1 (stereo not drawn),-220.0,8.5*,-33.8,23.0,5.0,18.0
COc1cc(-c2nnc(COc3ccc4ccccc4c3)o2)cc(OC)c1OC,-53.1,9.4*,-37.0,-8.0,26.5,-14.2
CCc1ccc(S(=O)(=O)c2nnn3c2nc(NCCNC(C)=O)c2ccccc23)cc1,83.3*,6.0,.,.,.,-19.3
SMILES,Insulin prom inh,RAM inhibit,BB579 growth dn,Yeast lifespan up,Measles CPE,Mdm2 ligase inh
O=C(OCC(=O)N1CCN(C(=O)c2ccco2)CC1)c1cccc(S(=O)(=O)N2CCc3ccccc32)c1,.,0.5,.,.,.,-14.1
Cc1ccc(S(=O)(=O)N(C)c2c(C)ccc(S(=O)(=O)NC(C)(C)C)c2C)cc1,-70.6,3.6,.,.,.,-9.3
Cc1ccc(-c2nn(-c3ccccc3)cc2C(=O)Nc2ccc(C(=O)O)cc2)cc1,47.1,9.6*,.,.,.,-6.5
Cc1ccc(-c2nnn(CC(=O)N(CC3CCCO3)C(C(=O)NCC3CCCO3)c3ccc(F)cc3)n2)o1 (stereo not drawn),24.3,2.1,-27.3,.,41.6*,.
O=S(=O)(Nc1ccc(-n2cccc2)cc1)c1ccc(Cl)cc1Cl,50.0,3.0,74.3*,-25.8,14.7,11.4
Cc1ccc(C(=O)N2CCN(C3c4cccc5cccc(c45)C3NS(=O)(=O)c3ccccc3)CC2)cc1 (stereo not drawn),-44.4,3.1,-23.5,-5.4,55.2*,-2.6
CCn1c2ccc(C)cc2c2nc3cc(C(=O)O)ccc3nc21,.,6.0,95.8*,-14.7,1.7,-16.7
C=CCNc1oc(Cc2cccc3ccccc23)nc1C#N,.,5.6,-5.1,-6.1,18.9,-19.0
O=C(CSc1nnc(SCc2ccccc2)s1)N/N=C/C=C\c1ccco1,-83.3,11.1*,-22.2,-1.6,6.8,-2.3
Cc1noc(C)c1C(=O)NCc1ccccc1F,.,0.4,.,.,.,-6.4
Cc1ccc(/C(N)=N/OC(=O)c2ccc(C)cc2Cl)cc1,50.0,1.1,57.7*,-6.2,5.1,-54.3
COc1ccc(C)cc1NC(=O)CSc1nnc(CC(=O)Nc2ccccc2C)n1C,66.7*,-1.2,-33.5,-7.6,2.1,-7.2
C(#CCN1CCOCC1)COC(c1ccccc1)c1ccccc1,-188.4,1.5,-19.8,.,10.3,-7.5
CCc1nnc(NC(=O)c2cccc(S(=O)(=O)N(C)c3ccccc3)c2)s1,-50.7,2.1,-91.3,71.5*,2.9,.
CC(C)OCCCN1CN(S(=O)(=O)c2cccc(Cl)c2)c2nc3ccccc3nc21,-34.2,9.1*,-32.8,-0.2,15.5,2.1
CCCCN1C(=O)c2ccc(C(=O)NC3=NCCS3)cc2C1=O,-30.8,0.2,14.2,-9.4,1.8,-11.0
CCOC(=O)c1sc(NC(=O)c2cccnc2)c(C#N)c1C,9.1,1.4,-50.2,28.6*,6.6,-2.5
CCOC(=O)C(NC(=O)CC)(N1CCc2ccccc2C1)C(F)(F)F (stereo not drawn),-7.9,1.4,16.2,-13.9,3.6,-7.5
S=C(Sc1ccc(Cl)cc1)Sc1ccc(Cl)cc1,.,.,.,.,.,30.0
O=C(O)c1ccc(N2C(=O)CC(SC(=Nc3ccccc3)Nc3ccccc3)C2=O)cc1 (stereo not drawn),-35.7,6.6,-40.5,-4.5,4.7,-9.6
CCOC(=O)c1c(C)[nH]c(C(=O)COC(=O)CCSc2ccccc2)c1C,-33.3,9.5*,-48.6,5.3,12.8,-6.7
CCOC(=O)C(C)n1nc(/C=C/c2ccccc2)ccc1=O (stereo not drawn),0.0,0.7,-53.9,-26.2,88.5*,-20.7
COc1ccc(NC(=O)CSc2nnc(COc3ccccc3)n2Cc2ccco2)cc1OC,-71.4,9.9*,-72.2,-8.4,15.3,-6.7
Cc1cccc(NC(NC(=O)c2ccccn2)C(Cl)(Cl)Cl)c1 (stereo not drawn),-263.6,0.0,-14.9,7.3,38.7*,4.2
